Results taken from ChEMBL document CHEMBL3091303, “1,3-Dialkyl-substituted tetrahydropyrimido[1,2-f]purine-2,4-diones as multiple target drugs for the potential treatment of neurodegenerative diseases” (Bioorg Med Chem, 2013).

Experiments:
[1] = molecular target: Adenosine receptor A2a (Rattus norvegicus, UniProt P30543); assay: Displacement of [3H]MSX-2 from adenosine A2A receptor in rat brain striatum; format: tissue-based
[2] = molecular target: T1, Adenosine receptor A2b (Homo sapiens, UniProt P29275); assay: Displacement of [3H]PSB-603 from human adenosine A2B receptor
T1 sequence (P29275 whole entry): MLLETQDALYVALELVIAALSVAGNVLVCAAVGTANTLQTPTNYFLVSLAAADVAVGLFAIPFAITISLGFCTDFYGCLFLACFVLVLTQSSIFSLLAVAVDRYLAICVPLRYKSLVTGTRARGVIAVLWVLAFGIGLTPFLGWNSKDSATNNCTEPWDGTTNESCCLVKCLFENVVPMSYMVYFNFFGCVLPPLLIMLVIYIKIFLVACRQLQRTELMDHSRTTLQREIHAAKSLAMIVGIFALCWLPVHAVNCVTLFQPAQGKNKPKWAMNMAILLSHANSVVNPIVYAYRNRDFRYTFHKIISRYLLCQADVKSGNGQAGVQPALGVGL

[3] = molecular target: T2, Adenosine receptor A1 (Rattus norvegicus, UniProt P25099); assay: Displacement of [3H]CCPA from adenosine A1 receptor in rat brain cortex; format: tissue-based
T2 sequence (P25099 whole entry): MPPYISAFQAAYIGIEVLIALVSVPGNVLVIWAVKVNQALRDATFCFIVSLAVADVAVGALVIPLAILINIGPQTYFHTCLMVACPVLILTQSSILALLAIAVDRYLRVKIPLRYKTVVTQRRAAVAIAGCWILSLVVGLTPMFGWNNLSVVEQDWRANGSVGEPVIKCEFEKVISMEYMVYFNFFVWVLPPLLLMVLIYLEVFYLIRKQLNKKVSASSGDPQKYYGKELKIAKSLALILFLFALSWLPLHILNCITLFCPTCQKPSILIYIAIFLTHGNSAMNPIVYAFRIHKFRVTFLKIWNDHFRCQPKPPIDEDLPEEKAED
Procedure, shortened: (§1)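 Radioligand binding to rat A1 receptors in rat brain cortical membrane preparations. Values are given as Ki, or as % inhibition of radioligand binding at the indicated concentration.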

[4] = molecular target: T3, Amine oxidase [flavin-containing] B (Homo sapiens, UniProt P27338); assay: Inhibition of human MAO-B
T3 sequence (P27338 whole entry): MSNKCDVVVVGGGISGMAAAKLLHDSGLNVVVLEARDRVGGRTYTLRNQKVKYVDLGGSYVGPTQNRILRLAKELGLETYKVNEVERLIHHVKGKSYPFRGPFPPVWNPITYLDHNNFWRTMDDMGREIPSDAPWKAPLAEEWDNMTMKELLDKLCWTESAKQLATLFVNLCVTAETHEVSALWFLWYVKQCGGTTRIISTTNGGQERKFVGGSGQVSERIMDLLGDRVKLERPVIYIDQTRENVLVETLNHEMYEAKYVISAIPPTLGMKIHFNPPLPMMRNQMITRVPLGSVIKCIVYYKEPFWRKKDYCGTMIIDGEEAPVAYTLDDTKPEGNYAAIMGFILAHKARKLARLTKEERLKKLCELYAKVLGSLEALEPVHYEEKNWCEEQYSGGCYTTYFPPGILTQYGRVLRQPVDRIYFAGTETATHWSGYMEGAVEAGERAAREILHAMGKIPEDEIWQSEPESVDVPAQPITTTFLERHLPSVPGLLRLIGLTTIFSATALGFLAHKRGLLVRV

[5] = molecular target: Adenosine receptor A2a (Homo sapiens, UniProt P29274); assay: Displacement of [3H]MSX-2 from human adenosine A2A receptor expressed in CHO cells; format: cell-based
Adenosine receptor A2a (Homo sapiens, UniProt P29274), sequence (P29274 whole entry): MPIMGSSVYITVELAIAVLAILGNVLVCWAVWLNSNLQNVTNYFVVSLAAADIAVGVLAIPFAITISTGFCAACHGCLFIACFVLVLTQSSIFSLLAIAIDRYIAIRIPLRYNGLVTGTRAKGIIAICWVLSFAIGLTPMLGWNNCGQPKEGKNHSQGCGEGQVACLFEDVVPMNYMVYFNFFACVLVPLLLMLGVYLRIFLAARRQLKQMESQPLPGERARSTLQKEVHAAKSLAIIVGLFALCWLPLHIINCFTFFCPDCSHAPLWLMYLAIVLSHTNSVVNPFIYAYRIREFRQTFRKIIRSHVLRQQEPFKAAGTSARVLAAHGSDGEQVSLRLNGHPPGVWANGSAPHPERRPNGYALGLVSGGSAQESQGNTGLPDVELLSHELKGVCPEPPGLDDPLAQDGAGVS
Procedure, shortened: (§2)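 Radioligand binding to human receptors recombinantly expressed in Chinese hamster ovary (CHO) cells. Results are Ki, or % inhibition of radioligand binding at the indicated concentration.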

[6] = molecular target: T4, Adenosine receptor A2b (Homo sapiens) (UniProt P29275); assay: Displacement of [3H]PSB-603 from human adenosine A2B receptor relative to control; parameters: concentration or dose not given beside the values; conditions: concentration not given here
T4 sequence (whole entry): T1 sequence (P29275 whole entry)

[7] = molecular target: T5, MAO-B (amine oxidase [flavin-containing] B) (Homo sapiens, UniProt P27338); assay: Inhibition of human MAO-B at 10 uM relative to control
T5 sequence (P27338 whole entry): T3 sequence (P27338 whole entry)
Procedure, shortened: (§3)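 Human MAO-A and MAO-B inhibition, screened first at a test concentration of 10 µM.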

[8] = molecular target: T6, Adenosine receptor A3 (Homo sapiens) (UniProt P0DMS8); assay: Displacement of [3H]PSB-11 from human adenosine A3 receptor expressed in CHO cells relative to control; format: cell-based; parameters: concentration or dose not given beside the values; conditions: concentration not given here
T6 sequence (whole entry): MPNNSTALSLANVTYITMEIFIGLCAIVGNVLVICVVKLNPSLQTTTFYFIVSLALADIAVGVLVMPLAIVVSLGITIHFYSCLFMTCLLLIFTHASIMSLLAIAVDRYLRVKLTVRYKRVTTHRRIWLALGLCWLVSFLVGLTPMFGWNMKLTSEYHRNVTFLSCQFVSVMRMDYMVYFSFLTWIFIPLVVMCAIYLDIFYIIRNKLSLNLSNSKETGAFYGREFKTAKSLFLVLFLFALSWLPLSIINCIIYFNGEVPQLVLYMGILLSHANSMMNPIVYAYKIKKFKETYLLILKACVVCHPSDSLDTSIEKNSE

[9] = molecular target: T7, Adenosine receptor A3 (Homo sapiens, UniProt P0DMS8); assay: Displacement of [3H]PSB-11 from human adenosine A3 receptor expressed in CHO cells; format: cell-based
T7 sequence (P0DMS8 whole entry): T6 sequence (whole entry)

[10] = molecular target: T8, Adenosine receptor A1 (Rattus norvegicus) (UniProt P25099); assay: Displacement of [3H]CCPA from adenosine A1 receptor in rat brain cortex relative to control; format: tissue-based; parameters: concentration or dose not given beside the values; conditions: concentration not given here; procedure, shortened: as §1
T8 sequence (whole entry): T2 sequence (P25099 whole entry)

[11] = molecular target: T9, Amine oxidase [flavin-containing] A (Homo sapiens, UniProt P21397); assay: Inhibition of human MAO-A; procedure, shortened: as §3
T9 sequence (P21397 whole entry): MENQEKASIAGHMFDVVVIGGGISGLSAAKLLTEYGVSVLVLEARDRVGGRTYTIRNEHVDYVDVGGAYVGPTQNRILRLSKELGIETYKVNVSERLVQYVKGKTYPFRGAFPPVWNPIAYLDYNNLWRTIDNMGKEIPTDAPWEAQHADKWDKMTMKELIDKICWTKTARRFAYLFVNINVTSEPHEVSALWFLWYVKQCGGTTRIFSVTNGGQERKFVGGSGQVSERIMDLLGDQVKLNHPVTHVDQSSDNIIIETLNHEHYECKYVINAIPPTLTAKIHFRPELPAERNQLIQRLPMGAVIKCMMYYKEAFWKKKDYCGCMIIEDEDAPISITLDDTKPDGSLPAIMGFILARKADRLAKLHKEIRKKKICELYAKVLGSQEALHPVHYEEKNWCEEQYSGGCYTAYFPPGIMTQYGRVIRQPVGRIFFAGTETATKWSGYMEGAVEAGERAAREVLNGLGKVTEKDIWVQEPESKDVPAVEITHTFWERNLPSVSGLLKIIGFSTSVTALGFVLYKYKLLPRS

[12] = molecular target: T10, MAO-A (amine oxidase [flavin-containing] A) (Homo sapiens, UniProt P21397); assay: Inhibition of human MAO-A at 10 uM relative to control; procedure, shortened: as §3
T10 sequence (P21397 whole entry): T9 sequence (P21397 whole entry)

[13] = molecular target: T11, Adenosine receptor A1 (Homo sapiens, UniProt P30542); assay: Displacement of [3H]CCPA from human adenosine A1 receptor expressed in CHO cells; format: cell-based; procedure, shortened: as §2
T11 sequence (P30542 whole entry): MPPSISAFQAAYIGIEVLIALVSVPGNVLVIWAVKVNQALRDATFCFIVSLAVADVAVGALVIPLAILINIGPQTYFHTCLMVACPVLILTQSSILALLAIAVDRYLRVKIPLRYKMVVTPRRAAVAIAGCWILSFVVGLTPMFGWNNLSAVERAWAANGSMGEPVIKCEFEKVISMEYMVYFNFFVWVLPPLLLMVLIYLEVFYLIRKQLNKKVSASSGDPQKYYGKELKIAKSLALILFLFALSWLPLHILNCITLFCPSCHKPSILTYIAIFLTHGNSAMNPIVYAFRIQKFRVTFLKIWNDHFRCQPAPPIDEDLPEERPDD

[14] = molecular target: Adenosine receptor A2a (Rattus norvegicus) (UniProt P30543); assay: Displacement of [3H]MSX-2 from adenosine A2A receptor in rat brain striatum relative to control; format: tissue-based; parameters: concentration or dose not given beside the values; conditions: concentration not given here
Adenosine receptor A2a (Rattus norvegicus), sequence (P30543 whole entry): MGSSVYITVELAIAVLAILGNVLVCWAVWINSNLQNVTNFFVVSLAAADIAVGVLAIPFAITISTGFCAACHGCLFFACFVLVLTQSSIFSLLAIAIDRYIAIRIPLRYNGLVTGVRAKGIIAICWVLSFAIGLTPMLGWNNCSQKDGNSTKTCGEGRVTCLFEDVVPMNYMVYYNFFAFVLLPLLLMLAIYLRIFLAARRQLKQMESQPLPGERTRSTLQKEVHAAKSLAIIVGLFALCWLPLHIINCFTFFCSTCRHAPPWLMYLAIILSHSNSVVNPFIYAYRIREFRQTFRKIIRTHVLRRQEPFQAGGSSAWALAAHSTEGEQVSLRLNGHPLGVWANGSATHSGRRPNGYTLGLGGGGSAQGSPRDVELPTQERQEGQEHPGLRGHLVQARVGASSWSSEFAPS
Procedure, shortened: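 Radioligand binding to rat A2A receptors in rat brain striatal membrane preparations, reported as % inhibition of radioligand binding at the indicated concentration.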

Adenosine receptor A2a (Rattus norvegicus, UniProt P30543), sequence (P30543 whole entry): as above

Compound	Ki [1] [nM]	Ki [2] [nM]	Ki [3] [nM]	IC50 [4] [nM]	Ki [5] [nM]	inhibition [6] [%]	inhibition at 10 µM [7] [%]	inhibition [8] [%]	Ki [9] [nM]	inhibition [10] [%]	IC50 [11] [nM]	inhibition at 10 µM [12] [%]	Ki [13] [nM]	inhibition [14] [%]
C#CCn1c(=O)c2c(nc3n2CCCN3C2CCN(Cc3ccccc3)CC2)n(C)c1=O	2470	> 1000	> 10000	> 10000	628	-2	22	3	> 1000	32	–	–	–	–
C#CCn1c(=O)c2c(nc3n2CCCN3Cc2ccccc2)n(C)c1=O	533	3520	135	3760	253	–	–	34	> 10000	–	> 10000	5	249	–
Cn1c(=O)c2c(nc3n2CCCN3c2cc(Cl)cc(Cl)c2)n(C)c1=O	5540	> 1000	> 10000	> 10000	4610	11	58	21	> 10000	21	–	–	–	–
CCCn1c(=O)c2c(nc3n2CCCN3CC(=O)N2CCN(c3ccccc3)CC2)n(CCC)c1=O	> 10000	> 1000	> 1500	10000	–	6	46	–	2450	18	–	–	–	27
C#CCn1c(=O)c2c(nc3n2CCCN3Cc2cccc(OC)c2)n(C)c1=O	696	–	227	10000	322	8	51	–	–	–	> 10000	5	1330	–
CCCn1c(=O)c2c(nc3n2CCCN3CC(=O)N2CCN(Cc3ccc(OC)cc3)CC2)n(CCC)c1=O	> 10000	> 1000	> 1500	> 10000	–	4	30	–	1600	18	–	–	–	33
CCn1c(=O)c2c(nc3n2CCCN3CCN2CCCCC2)n(CC)c1=O	> 10000	> 300	1070	> 10000	–	2	34	13	> 1000	–	–	–	–	44
CCn1c(=O)c2c(nc3n2CCCN3CCc2ccc(OC)cc2)n(CC)c1=O	624	> 1000	> 10000	4760	2530	29	–	–	6320	20	> 10000	2	–	–
Cn1c(=O)c2c(nc3n2CCCN3Cc2cc(Cl)cc(Cl)c2)n(C)c1=O	1640	> 1000	165	193	3780	4	–	14	> 10000	–	> 10000	1	1700	–
COc1ccc(CN2CCN(C(=O)CN3CCCn4c3nc3c4c(=O)n(C)c(=O)n3C)CC2)cc1	> 10000	> 1000	> 1500	> 10000	–	-8	30	15	> 10000	0	–	–	–	41
C#CCn1c(=O)c2c(nc3n2CCCN3Cc2cccs2)n(C)c1=O	259	1740	114	10000	626	–	51	30	> 10000	–	> 10000	0	410	–
